From ChEMBL document CHEMBL1136609, “An adjustable release rate linking strategy for cytotoxin-peptide conjugates” (Bioorg Med Chem Lett, 2003)

Key:
[1] = Half-life in rat serum; assay type: ADME, organism-based
Method in brief: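 Compounds incubated at 37°C in fresh rat serum; aliquots removed at several time points and analysed by HPLC to estimate half-life.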

[2] = Half-life in phosphate buffer; assay type: ADME
Method in brief: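 Incubated in 0.1 M phosphate buffer at 37°C; aliquots taken at various time points and analysed by HPLC to give half-life. The experiment ran for 50 h.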

[3] = biological target: Somatostatin receptor; test: Cytotoxic activity against human neuroblastoma IMR32 cells which over-express somatostatin receptors; assay type: functional, cell-based; details: imr-32
Method in brief: (§1)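 Human neuroblastoma IMR-32 cells (somatostatin receptor/SSTR2 over-expressing) exposed to a range of compound concentrations for 3 days, in quadruplicate; viability read by MTT assay; IC50 taken from dose-response curves.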

[4] = species on record: Rattus norvegicus; test: Inhibitory activity against GHRH-stimulated GH release from monolayer cultures of rat pituitary cells; assay type: functional, cell-based; details: Pituitary gland cell
Method in brief: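 Monolayer cultures of rat pituitary cells stimulated with GHRH; agonist potency measured as inhibition of GH release, expressed as IC50.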

[5] = tested on: IMR-32; test: Cytotoxic activity against human neuroblastoma IMR32 cells; assay type: functional, cell-based; method in brief: as §1
[6] = species on record: Rattus norvegicus; test: Inhibitory activity against GHRH-stimulated GH release from monolayer cultures of rat pituitary cells; na is not active; assay type: functional, cell-based; details: pituitary gland cell

Row | half-life [1] [h] | IC50 [4] [nM] | Structure (SMILES) | half-life [2] [h] | IC50 [3] [nM] | IC50 [5] [nM] | IC50 [6]
1 | 106 | 0.32 | CCCC[C@H](NC(=O)[C@@H](CO)NC(=O)CN(CCN)C(=O)O[C@]1(CC)C(=O)OCc2c1cc1n(c2=O)Cc2cc3ccccc3nc2-1)C(=O)N[C@H](Cc1ccc(O)cc1)C(=O)N[C@H](CO)C(=O)N[C@@H]1CSSC[C@H](C(=O)N[C@H](C(N)=O)[C@@H](C)O)NC(=O)[C@H]([C@@H](C)O)NC(=O)[C@H](CCCN)NC(=O)[C@@H](Cc2c[nH]c3ccccc23)NC(=O)[C@H](Cc2ccccc2)NC1=O |  |  | 374 | 
2 | 18 | 0.27 | CCCC[C@H](NC(=O)[C@@H](CO)NC(=O)CN(CCNC)C(=O)O[C@]1(CC)C(=O)OCc2c1cc1n(c2=O)Cc2cc3ccccc3nc2-1)C(=O)N[C@H](Cc1ccc(O)cc1)C(=O)N[C@H](CO)C(=O)N[C@@H]1CSSC[C@H](C(=O)N[C@H](C(N)=O)[C@@H](C)O)NC(=O)[C@H]([C@@H](C)O)NC(=O)[C@H](CCCN)NC(=O)[C@@H](Cc2c[nH]c3ccccc23)NC(=O)[C@H](Cc2ccccc2)NC1=O | 123 | 54.2 |  | 
3 |  | 0.49 | CCCC[C@H](NC(=O)[C@@H](CO)NC(=O)CN(CCO)C(=O)O[C@]1(CC)C(=O)OCc2c1cc1n(c2=O)Cc2cc3ccccc3nc2-1)C(=O)N[C@H](Cc1ccc(O)cc1)C(=O)N[C@H](CO)C(=O)N[C@@H]1CSSC[C@H](C(=O)N[C@H](C(N)=O)[C@@H](C)O)NC(=O)[C@H]([C@@H](C)O)NC(=O)[C@H](CCCN)NC(=O)[C@@H](Cc2c[nH]c3ccccc23)NC(=O)[C@H](Cc2ccccc2)NC1=O |  | > 1000 |  | 
4 |  |  | CC[C@@]1(O)C(=O)OCc2c1cc1n(c2=O)Cc2cc3ccccc3nc2-1 [CAMPTOTHECIN] |  | 2.21 |  | Not Active
5 | 72 | 0.26 | CCCC[C@H](NC(=O)[C@@H](CO)NC(=O)CN(CCCN)C(=O)O[C@]1(CC)C(=O)OCc2c1cc1n(c2=O)Cc2cc3ccccc3nc2-1)C(=O)N[C@H](Cc1ccc(O)cc1)C(=O)N[C@H](CO)C(=O)N[C@@H]1CSSC[C@H](C(=O)N[C@H](C(N)=O)[C@@H](C)O)NC(=O)[C@H]([C@@H](C)O)NC(=O)[C@H](CCCN)NC(=O)[C@@H](Cc2c[nH]c3ccccc23)NC(=O)[C@H](Cc2ccccc2)NC1=O |  | > 1000 |  | 
6 | 59 | 0.3 | CCCC[C@H](NC(=O)[C@@H](CO)NC(=O)CN(CCN(C)C)C(=O)O[C@]1(CC)C(=O)OCc2c1cc1n(c2=O)Cc2cc3ccccc3nc2-1)C(=O)N[C@H](Cc1ccc(O)cc1)C(=O)N[C@H](CO)C(=O)N[C@@H]1CSSC[C@H](C(=O)N[C@H](C(N)=O)[C@@H](C)O)NC(=O)[C@H]([C@@H](C)O)NC(=O)[C@H](CCCN)NC(=O)[C@@H](Cc2c[nH]c3ccccc23)NC(=O)[C@H](Cc2ccccc2)NC1=O |  | 571 |  | 

Row | Structure (SMILES) | half-life [1] [h] | IC50 [4] [nM] | half-life [2] [h] | IC50 [3] [nM] | IC50 [5] [nM] | IC50 [6]
7 | CCCC[C@H](NC(=O)[C@@H](CO)NC(=O)CN(CCN)C(=O)Oc1cc(/C=C\c2cc(OC)c(OC)c(OC)c2)ccc1OC)C(=O)N[C@H](Cc1ccc(O)cc1)C(=O)N[C@H](CO)C(=O)N[C@@H]1CSSC[C@H](C(=O)N[C@H](C(N)=O)[C@@H](C)O)NC(=O)[C@H]([C@@H](C)O)NC(=O)[C@H](CCCN)NC(=O)[C@@H](Cc2c[nH]c3ccccc23)NC(=O)[C@H](Cc2ccccc2)NC1=O | 4 | 0.31 | 31 | 2.79 |  | 
